Holding throughout (type): functional
Assay [1] has as its system Eysarcoris. The assay is described as follows: Repellent activity against Eysarcoris ventralis assessed as reduction in number of bugs at 0.1 umol measured after 30 min. The method in brief:
(§1)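 Two-choice bottle assay. Sample dissolved in acetone, 50 μL applied to filter paper strip (5 × 40 mm); control strip got acetone only. Strips dried, each placed in a glass bottle joined to the apparatus. Twenty E. ventralis adults released, held at 10 °C under light; bugs per bottle counted after 30 min. Repellency calculated by formula; four repeats, average ± standard error.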

The subject of assay [2] is Eysarcoris. The assay is described as follows: Repellent activity against Eysarcoris ventralis assessed as reduction in number of bugs at 0.003 umol measured after 30 min. The method in brief: as §1
Assay [3] has as its system Eysarcoris. The experiment in a line: Repellent activity against Eysarcoris ventralis assessed as reduction in number of bugs at 0.01 umol measured after 30 min. The gist of the method:
as §1

Assay [4] deals with Eysarcoris. The experiment in a line: Repellent activity against Eysarcoris ventralis assessed as reduction in number of bugs at 1 umol measured after 30 min. The gist of the method:
as §1

As for `CCCC(=O)OCCCc1cocc1C`, the Repellency in the assay with Eysarcoris [1] is 51.8%; with Eysarcoris [2], 19.5%; in the assay with Eysarcoris [3], -19.4%; in the assay on Eysarcoris [4], 96.4%.

For `CCC(=O)OCCCc1cocc1C`, the results for the Repellency in the assay with Eysarcoris [1], with Eysarcoris [3] and in the assay with Eysarcoris [4] were 58%, 20.5% and 89.3%, respectively.

Consider `Cc1cocc1CCCOC(=O)c1ccccc1`, for which the Repellency in the assay on Eysarcoris [1] was found to be 5.3%; in the assay on Eysarcoris [4], 40.7%.

As for `c1ccc2ccccc2c1` [NAPHTHALENE], the Repellency with Eysarcoris [1] came out at 44.6%; with Eysarcoris [3] it was 40.7%; with Eysarcoris [4], 80.4%.

With `CC(=O)OCCCc1cocc1C`, the Repellency worked out at 90.2% in the assay on Eysarcoris [1], 10.7% in the assay on Eysarcoris [2] and 7.3% with Eysarcoris [3].

Take `Cc1cocc1CCCO`: the Repellency is 5.7% with Eysarcoris [1] and 89.3% in the assay with Eysarcoris [4].
